# Laboratory results reported in ChEMBL document CHEMBL1135898, “Synthesis and antimycobacterial activity of 6-arylpurines: the requirements for the N-9 substituent in active antimycobacterial purines” (J Med Chem, 2002).
# Key:
# [1] = test system: K562; experiment: Cytostatic activity against chronic myelogenous leukemia cells (K-562) based on its ability to inhibit [3H]thymidine incorporation.; format: functional, cell-based; settings: Homo sapiens
# In short: (§1)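 K-562 chronic myelogenous leukemia cells; cytostatic effect read as inhibition of [3H]thymidine incorporation. Reported as percent inhibition at 10 μg/mL, with EC50 derived only for the more toxic compounds.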
# [2] = test system: Mycobacterium tuberculosis; experiment: Percent inhibition of Mycobacterium tuberculosis H37Rv at 6.25 µg/ml concentration in BACTEC 12B medium using microplate alamar blue assay; format: functional
# In short: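 Primary screen at single concentration 6.25 μg/mL against M. tuberculosis H37Rv (ATCC 27294) in BACTEC 12B medium, read by microplate alamar blue assay; fluorescent compounds instead tested in BACTEC 460 radiometric system. Percent growth inhibition reported.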
# [3] = test system: K562; experiment: Cytostatic activity against chronic myelogenous leukemia cells (K-562) based on its ability to inhibit [3H]thymidine incorporation (at 1.0 g/ml); format: functional, cell-based; settings: Homo sapiens
# In short: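 K-562 leukemia cells; inhibition of [3H]thymidine incorporation measured at 1.00 μg/mL instead of the usual 10 μg/mL because of low compound solubility.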
# [4] = test system: K562; experiment: Cytostatic activity against chronic myelogenous leukemia cells (K-562) based on its ability to inhibit [3H]thymidine incorporation; format: functional, cell-based; settings: Homo sapiens; in short: as §1
# [5] = Selectivity Index, SI = IC50:MIC.ND means not determined.; format: functional
# [6] = test system: Mycobacterium tuberculosis; experiment: Antibacterial activity against Mycobacterium tuberculosis H37Rv in BACTEC 12B medium using microplate alamar blue assay; format: functional
# In short: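 MIC against M. tuberculosis H37Rv (ATCC 27294) by microplate alamar blue assay (MABA) in BACTEC 12B medium; compounds reaching ≥90% inhibition in the primary screen were re-tested at lower concentrations. MIC defined as minimum concentration giving 90% inhibition of growth; rifampin reference.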
# [7] = test system: Vero; experiment: Minimum inhibitory concentration for testing cytotoxicity in VERO cells; format: functional, cell-based; settings: Chlorocebus sabaeus
# In short: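 VERO cells exposed 72 h to compound at concentrations up to 62.5 μg/mL. Viability read by cellular MTT conversion to formazan, and an IC50 was derived.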
# [8] = test system: Lacticaseibacillus casei; experiment: Minimum Inhibitory Concentration against drug-resistant strain of Lactobacillus casei; format: functional
# [9] = test system: Mycobacterium tuberculosis; experiment: Concentration effecting 99% reduction of Mycobacterium tuberculosis strain Erdman, growth in monolayers of mouse bone marrow macrophages after 7 days; format: functional; settings: 168 h
# [10] = test system: Mycobacterium tuberculosis; experiment: Concentration effecting 90% reduction of Mycobacterium tuberculosis strain Erdman, growth in monolayers of mouse bone marrow macrophages after 7 days; format: functional; settings: 168 h
smiles,measurement,setting,value
OC[C@H]1OC(n2cnc3c(-c4ccco4)nc(Cl)nc32)[C@H](O)[C@@H]1O (stereo partly drawn),IC50,[1],100 µg/mL
same,Inhibition,[2],7%
c1ccc(Cn2cnc3c(-c4ccccc4)ncnc32)cc1,IC50,[3],< 10 µg/mL
c1ccc(Cn2cnc3c(-c4ccco4)ncnc32)cc1 [9-BENZYL-6-(FURAN-2-YL)-9H-PURINE],IC50,[4],59 µg/mL
same,Selectivity index,[5],2.7
CO[C@H]1/C=C/O[C@@]2(C)Oc3c(C)c(O)c4c(O)c(c(/C=N/N5CCN(C)CC5)c(O)c4c3C2=O)NC(=O)/C(C)=C\C=C\[C@H](C)[C@H](O)[C@@H](C)[C@@H](O)[C@@H](C)[C@H](OC(C)=O)[C@@H]1C [RIFAMPIN],MIC,[6],0.25 µg/mL
c1ccc(CCn2cnc3c(-c4ccco4)ncnc32)cc1,IC50,[4],53 µg/mL
Cn1cnc2c(-c3ccco3)ncnc21,IC50,[4],< 10 µg/mL
Clc1nc(-c2ccccc2)c2ncn(Cc3ccccc3)c2n1,IC50,[1],76 µg/mL
C=CCn1cnc2c(-c3ccco3)ncnc21,IC50,[4],11 µg/mL
c1csc(-c2[nH]cnc3ncnc2-3)c1,IC50,[4],< 10 µg/mL
c1ccc(Cn2cnc3c(-c4cccs4)ncnc32)cc1,IC50,[3],< 10 µg/mL
same,IC50,[7],> 10 µg/mL
same,Selectivity index,[5],> 1.6
CC(=O)OC[C@H]1O[C@@H](Cn2cnc3c(-c4ccccc4)ncnc32)[C@H](OC(C)=O)[C@@H]1OC(C)=O,Inhibition,[2],4%
c1coc(-c2ncnc3c2ncn3CC2CCCCC2)c1,IC50,[4],60 µg/mL
c1ccc(-c2ncnc3c2ncn3C2CCOCC2)cc1,IC50,[4],< 10 µg/mL
Clc1nc(-c2ccco2)c2ncn(Cc3ccccc3)c2n1,IC50,[1],27 µg/mL
same,MIC,[8],> 10 µg/mL
same,EC99,[9],8.46 µg/mL
same,EC90,[10],0.038 µg/mL
OC[C@H]1OC(n2cnc3c(-c4ccco4)ncnc32)[C@H](O)[C@@H]1O (stereo partly drawn),Inhibition,[2],0%
OC[C@H]1O[C@@H](n2cnc3c(-c4ccccc4)ncnc32)[C@H](O)[C@@H]1O,IC50,[4],99 µg/mL
